Results: ChEMBL document CHEMBL5030534, “Discovery of Novel Anti-Breast-Cancer Inhibitors by Synergistically Antagonizing Microtubule Polymerization and Aryl Hydrocarbon Receptor Expression” (J Med Chem, 2021)
pIC50: −log10 of the molar value. The source made the active and inactive calls. The rule behind the calls is not given here.

Assays:
MCF-10A = assay: Antiproliferative activity against human MCF-10A cells assessed as reduction in cell viability incubated for 48 hrs by MTT assay; type: cell-based
Outline: (§1)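 Cells seeded at 5 × 10³ per well, incubated overnight, then exposed to a range of compound concentrations for 48 h. MTT added for 4 h, medium replaced with DMSO, absorbance read at 570 nm. MCF-7, L-O2 grown in DMEM; MCF-10A, MCF-7/ADR in RPMI 1640. Three independent runs.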

L02 = assay: Antiproliferative activity against human L-O2 cells assessed as reduction in cell viability incubated for 48 hrs by MTT assay; type: cell-based; settings: L02, 48 h; outline: as §1
Tubulin (Homo sapiens) = Tubulin (Homo sapiens) (UniProt P68371+Q9H4B7+P0DPH7+P68366+Q13509+Q71U36+P04350+Q3ZCM7+P07437+P68363+Q9BQE3+Q6PEY2+Q13885+Q9BVA1+Q9BUF5); assay: Induction of microtubule depolymerization in human MCF7 cells at 10 uM measured every 5 mins for 60 mins by spectrophotometric method; type: cell-based
Outline: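 Purified tubulin at 2 mg/mL in PEM buffer preincubated on ice with compound or DMSO. PEG added to a final 3 mg/mL, then polymerization followed at 37 °C by absorbance at 350 nm every 5 min for 60 min.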

MCF7 [1] = assay: Antiproliferative activity against human MCF7 cells assessed as reduction in cell viability incubated for 48 hrs by MTT assay; type: functional, cell-based; settings: MCF7, 48 h; outline: as §1
MCF7 [2] = assay: Antitumor activity against human MCF7 cells xenografted in BALB/c nude mouse assessed as decrease in tumor weight at 20 mg/kg, iv administered every 2 days for 21 days and measured every 2 days; type: functional; parameters: scale not given: the % may be the effect or the level left; settings: time 21 day
Outline: (§2)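 MCF-7 cells (6 × 10⁶) injected subcutaneously into right flank of BALB/c nude mice; after 7 days animals randomized, eight per group. Dosing iv every 2 days for 21 days, vehicle 10% DMSO/5% Tween 80/85% saline. Tumor size and body weight recorded every 2 days; tumors excised and weighed at sacrifice.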

[3] = Antiproliferative activity against human MCF7/ADR cells assessed as reduction in cell viability incubated for 48 hrs by MTT assay; type: functional, cell-based; settings: MCF7, 48 h
Outline: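 Cells seeded at 5 × 10³ per well, incubated overnight, then exposed to a range of compound concentrations for 48 h. MTT added for 4 h, medium replaced with DMSO, absorbance read at 570 nm. Three independent runs.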

MCF7 [4] = assay: Antitumor activity against human MCF7 cells xenografted in BALB/c nude mouse assessed as decrease in tumor weight at 10 mg/kg, iv administered every 2 days for 21 days and measured every 2 days; type: functional; parameters: scale not given: the % may be the effect or the level left; settings: time 21 day; outline: as §2

Row | pIC50 (MCF7 [1]) | SMILES | pIC50 (MCF-10A) | pIC50 (L02) | Activity (Tubulin (Homo sapiens)) | Activity (MCF7 [2]) [%] | pIC50 [3] | Activity (MCF7 [4]) [%]
1 | 7.60 | CCN(CC)c1ccc(N(C)c2cc(C)nc3ccccc23)cc1 | 7.92 | 7.51 | – | – | 6.57 | –
2 | – | CC(=O)O[C@H]1C(=O)[C@@]2(C)[C@H]([C@H](OC(=O)c3ccccc3)[C@]3(O)C[C@H](OC(=O)[C@H](O)[C@@H](NC(=O)c4ccccc4)c4ccccc4)C(C)=C1C3(C)C)[C@]1(OC(C)=O)CO[C@@H]1C[C@@H]2O [PACLITAXEL] | – | – | inactive | – | – | 84.2
3 | 6.03 | Cc1cc(N(C)c2ccc(N(C)C)cc2)c2ccccc2n1 | 7.31 | 6.64 | – | – | 7.48 | –
4 | 7.27 | Cc1cc(N(C)c2ccc3c(c2)OCO3)c2ccccc2n1 | 6.90 | 5.60 | – | – | 7.34 | –
5 | 6.99 | Cc1ccc(N(C)c2cc(C)nc3ccccc23)cc1 | 6.74 | 5.82 | – | – | 7.27 | –
6 | 8.62 | Cc1cc(N(C)c2ccc3c(c2)cc(C)n3C)c2ccccc2n1 | 8.00 | 8.14 | – | – | 8.66 | –
7 | 7.01 | COc1ccc(N(C)c2cc(C)nc3ccccc23)cc1OC | 6.33 | 5.66 | – | – | 7.54 | –
8 | 8.68 | Cc1nc(N(C)c2cnc3c(ccn3C)c2)c2ccccc2n1 | 7.80 | 8.14 | – | – | 8.68 | –
9 | < 6.00 | Cc1cc(N(C)c2ccc(-c3ccccc3)cc2)c2ccccc2n1 | < 6.00 | 5.46 | – | – | 6.09 | –
10 | < 6.00 | COc1cc(N(C)c2cc(C)nc3ccccc23)cc(OC)c1OC | < 6.00 | 5.38 | – | – | 6.04 | –
11 | 8.35 | Cc1cc(N(C)c2cnc3c(ccn3C)c2)c2ccccc2n1 | 7.62 | 8.00 | – | – | 8.21 | –
12 | < 6.00 | Cc1cc(N(C)c2ccc(C(F)(F)F)cc2)c2ccccc2n1 | < 6.00 | 5.42 | – | – | 6.07 | –

Row | SMILES | pIC50 (MCF7 [1]) | pIC50 (MCF-10A) | pIC50 (L02) | Activity (Tubulin (Homo sapiens)) | Activity (MCF7 [2]) [%] | pIC50 [3] | Activity (MCF7 [4]) [%]
13 | COc1ccc(/C=C\c2cc(OC)c(OC)c(OC)c2)cc1O [COMBRETASTATIN A4] | 8.32 | 7.00 | 7.99 | Active | 37.5 | – | –
